# Assay outcomes: PubChem BioAssay, Sanford-Burnham Center for Chemical Genomics
# Shown are actives, neighbours in structure and some others; about 1.1% of the full set was active somewhere.
# PMI act satM6P: PMI (human) activation, high substrate; P34949; coupled PMI enzyme assay, resazurin fluorescence, 20 min; stronger effect = higher value; 1 = untreated enzyme, 0 = substrate-free blank; activation factor at 20 µM; 190,000 tested, 0.34% active; AID 1216;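 active = activation factor of 2 or more at 20 µM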
# Target sequence (P34949 whole entry, looked up): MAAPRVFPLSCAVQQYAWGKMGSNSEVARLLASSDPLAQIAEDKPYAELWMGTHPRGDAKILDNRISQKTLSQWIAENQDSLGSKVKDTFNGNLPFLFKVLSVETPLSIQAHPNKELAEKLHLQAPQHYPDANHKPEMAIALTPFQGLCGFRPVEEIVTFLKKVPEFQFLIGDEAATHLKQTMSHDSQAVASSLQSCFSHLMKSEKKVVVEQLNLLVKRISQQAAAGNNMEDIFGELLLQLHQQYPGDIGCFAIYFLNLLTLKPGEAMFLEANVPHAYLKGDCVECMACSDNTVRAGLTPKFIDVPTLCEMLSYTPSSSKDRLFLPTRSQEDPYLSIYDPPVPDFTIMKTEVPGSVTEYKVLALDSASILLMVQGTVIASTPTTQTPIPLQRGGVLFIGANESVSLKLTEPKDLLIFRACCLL
#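 test system = human PMI in coupled enzyme assay | medium = HEPES-buffered pH 7.4 with magnesium and detergent | also added = 1.0 mM mannose-6-phosphate substrate with 0.22 mM NADP+ | compound = 20 µM single dose | times = 20 min incubation at room temperature | measured by = resorufin fluorescence (Ex 544/Em 590 nm) from resazurin via diaphorase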
# G6PDH counter: inhibits Leuconostoc G6PDH, flagging false hits in G6PDH-based assays; inhibition, % at 5 µM; Purified L. mesenteroides G6PDH, diaphorase/resazurin coupled fluorescence, 45 min; 200,000 tested, 0.12% active; in the data active = inhibition above about 50%
# Diaph act CS: diaphorase activation or chemical reduction counter-screen; Diaphorase/resazurin coupled assay, resorufin fluorescence, 16 min; stronger effect = higher value; 1 = vehicle wells, 0 = NADH-free wells; 190,000 tested, 0.005% active; activation factor at 20 µM;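 active = diaphorase activity raised at least twofold by the compound at 20 µM; inactive = activation factor below 2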
#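 Assay system: bacterial diaphorase enzyme (C. kluyveri) / Input: enzyme 0.07 U/mL final / Medium: 50 mM HEPES pH 7.4 with 4.542 mM MgCl2, 0.005% Tween 20 / Doses: single compound dose of 20 µM, 1% DMSO final / Incubation: 16 min enzyme reaction, ambient temperature / Signal: fluorescence, excitation 544 nm and emission 590 nm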
# PMI activator: increases human mannose-6-phosphate isomerase activity; purified human PMI, coupled resazurin fluorescence, 20 min; stronger effect = higher value; 1 = vehicle control, 0 substrate-free wells; activation factor at 20 µM; 190,000 tested, 0.005% active;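 active = activation factor of 2 or more at 20 µM, relative to plate controls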
# Diaph inh CS: inhibits diaphorase or chemically oxidizes, flagging diaphorase assay artifacts; diaphorase resazurin-to-resorufin fluorescence, NADH, 16 min; bacterial (C. kluyveri) enzyme, not human; inhibition, % at 20 µM; 190,000 tested, 0.69% active;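 active = primary screen inhibition at 20 µM above a set limit, cut at about 50% in these data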
#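 controls = No-NADH positive control and DMSO neutral control | system = Clostridium kluyveri diaphorase enzyme | timing = reaction incubation of 16 min at room temperature | signal = resorufin fluorescence 544/590 nm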
# Numbers stand for hits; - = inactive; . = no result given.
SMILES,PMI act satM6P,G6PDH counter,Diaph act CS,PMI activator,Diaph inh CS
CCN(CC)c1ccc2c(c1)CCCN2,-,-,-,-,59
O=C(CSc1nnc(-c2ccncc2)o1)N1CCc2ccccc2C1,-,-,-,-,-
CN(C)c1ccc(/C=C(\Cl)c2nc3ccccc3s2)cc1,-,-,-,-,-
C=CCc1cccc2cc(C(=O)Nc3ccc(S(=O)(=O)Nc4nnc(CC)s4)cc3)c(=O)oc12,-,-,-,-,51.5
CCOC(=O)c1c(NC(=O)C2C3C=CC(C3)C2C(=O)O)sc2c1CCC(CC)C2 (stereo unspecified),-,-,-,-,-
O=C(O)C1CC=CCC1C(=O)NNc1ccccc1 (stereo unspecified),2.7,-,-,-,-
OCCN1CCN(Cc2cc(Cl)c3cccnc3c2O)CC1,-,53,-,-,69
O=c1nc2s/c(=C\c3ccc(-c4ccccc4[N+](=O)[O-])o3)c(=O)n2nc1-c1ccccc1,-,-,-,-,69
O=c1/c(=C\c2cccnc2)sc2nc3ccccc3n12,-,-,-,-,-
Cc1cc2cc(CCNC(=O)c3ccc(S(=O)(=O)N4CCOCC4)cc3)c(=O)[nH]c2cc1C,-,-,-,-,58
O=C(OCc1ccc(F)cc1)c1ccc2c(c1)-c1ccccc1C2=O,-,-,-,-,-
CCOC(=O)c1cnn(CCOC(=O)c2ccc(F)cc2)c1NC(=O)c1ccc(F)cc1,-,-,-,-,-
O=C(c1ccc(N2CCOCC2)cc1[N+](=O)[O-])N1CCOCC1,-,-,-,-,-
Nc1cc(=O)[nH]c(SCC(=O)Nc2ncc(C(F)(F)F)cc2Cl)n1,-,-,-,-,-
CCOc1cc2c(C#N)c(N3CCOCC3)nc(N)c2c(N)n1,-,-,-,-,64
C/C(CC(=O)NC1CCCC1)=N\NC(=O)c1ccc([N+](=O)[O-])c(Cl)c1,-,-,-,-,-
O=C(N/N=C/c1ccncc1)c1cccc(N/N=C/c2ccncc2)c1,-,-,-,-,-
CCOc1cc(CNc2ccc3[nH]c(=O)[nH]c3c2)ccc1OCC(=O)NC(C)(C)C,-,-,-,-,66.1
COCc1cc(CN2CCCC2)c(O)c2ncccc12,-,-,-,-,-
Cn1c(SC2CCCCC2=O)nnc1-c1ccccc1F (stereo unspecified),-,-,-,-,-
N#Cc1c(-c2ccccc2Cl)cc(-c2ccccc2)[nH]c1=S,2.5,-,-,-,-
S=c1[nH]ncn2c1cc1oc3ccccc3c12,-,-,-,-,50.8
CC1=C(CC(=O)c2ccc(Cl)cc2)C(=O)c2ccccc2C1=O,-,56,-,-,-
Cc1cc(-c2ccccc2)c(C#N)c(=S)[nH]1,-,-,-,-,-
Cc1[nH]c2ccccc2c1C(=O)COC(=O)c1ccc2c(=O)n3c(nc2c1)CCC3,-,-,-,-,-
SMILES,PMI act satM6P,G6PDH counter,Diaph act CS,PMI activator,Diaph inh CS
C=CCc1cccc2cc(C(=O)Nc3ccc(F)cc3)c(=O)oc12,-,-,-,-,-
CCOC(=O)c1nc2cc3n(c(C)c-2c1C)C(C)C(C)=C3C (stereo unspecified),-,-,-,-,-
O=C1C2=C(c3ccccc31)[N+](=O)[C@@H]1CCCC[C@@H]1N2[O-],-,-,-,-,75.6
CCCSc1cc(NCCOC(C)=O)c([N+](=O)[O-])c2nonc12,-,-,-,-,-
O=C1c2cccc(OCC(=O)N3N=C(c4cccs4)CC3c3ccc(F)cc3)c2CCN1Cc1cccnc1 (stereo unspecified),-,-,-,-,-
CCCSc1cc(NCCOC(=O)CCC)c([N+](=O)[O-])c2nonc12,-,-,-,-,51
COc1cc(CNc2ccc3[nH]c(=O)[nH]c3c2)cc(Cl)c1OCC(=O)NC(C)(C)C,-,-,-,-,73.2
C/C(=N\Nc1ccccc1)c1c(O)cc(C)oc1=O,2.6,-,-,-,-
Cn1c(O)c(C2=c3ccccc3=NC2=O)[nH]c1=S,-,-,-,-,-
CCC1Cc2c(nc(N)c3c(N)nc(N4CCOCC4)c(C#N)c23)O1 (stereo unspecified),-,-,-,-,-
CCN=C1SC(CC(=O)NCc2ccccc2)C(=O)N1CC (stereo unspecified),-,-,-,-,-
O=C(c1ccccc1)c1c[nH]c(C(=O)NNc2ccccc2)c1,2.3,-,-,-,-
COCCn1c(NC(=S)NC(=O)C2CC2)cc(=O)[nH]c1=O,-,-,-,-,61.1
COc1cc(C(=O)Oc2c(CN3CCOCC3)cc(Cl)c3cccnc23)cc(OC)c1OC,-,-,-,-,58
CC(C)[C@H](N)c1nnc(SC/C=C/c2ccccc2)o1,-,-,-,-,-
Cc1cc(-c2ccco2)c(C#N)c2nc3ccccc3n12,-,-,-,-,72
CCOc1ccccc1N1CCN(Cc2cccc(OC)c2O)CC1,-,-,-,-,-
COc1ccc(N2CC(C(=O)N/N=C/c3cc([N+](=O)[O-])ccc3O)CC2=O)cc1 (stereo unspecified),-,-,-,-,54.9
COc1ccccc1N1CCN(Cc2cc(Br)c(O)c3ncccc23)CC1,-,-,-,-,58
Oc1c(CN2CCN(c3ccccn3)CC2)cc(Cl)c2cccnc12,-,-,-,-,53
Oc1ccc(N=Cc2ccc(OCc3ccccc3)cc2)cc1,-,-,-,-,53
C=CCOc1ccc(CNc2ccc3[nH]c(=O)[nH]c3c2)cc1OCC,.,-,.,.,.
Cc1cc(/C=C2/C(=N)N3C(=NC2=O)SN=C3S(C)(=O)=O)c(C)n1-c1ccc(F)cc1,-,-,-,-,-
Nc1cc2nc[nH]c2cc1N,-,-,-,-,61
CSCSC1=C(C#N)C(c2ccc(Cl)cc2)C(C(C)=O)=C(C)N1 (stereo unspecified),2.1,-,-,-,-
SMILES,PMI act satM6P,G6PDH counter,Diaph act CS,PMI activator,Diaph inh CS
CCCCCC1CC(CC#CCN2CCOCC2)C(=O)O1 (stereo unspecified),-,-,-,-,-
COc1cc(NC(C)=O)c2ncccc2c1[N+](=O)[O-],-,-,-,-,61.3
NS(=O)(=O)c1ccc(CNC(=O)c2csc3c2CCCC3)cc1,-,-,-,-,84.9
COc1cccc(/C=N/Nc2nc3ccccc3n3cnnc23)c1O,-,-,-,-,65.6
COc1ccc2cc(C(c3nnnn3C(C)(C)C)N3CCc4ccccc4C3)c(=O)[nH]c2c1 (stereo unspecified),-,-,-,-,52
COCC(C)N1C(=O)Cc2c1nc(N)c1c(N)nc(N3CCN(c4ccccc4F)CC3)c(C#N)c21 (stereo unspecified),-,-,-,-,60.2
